In ChEMBL document CHEMBL1649184, “Mutations in the nonstructural protein 3A confer resistance to the novel enterovirus replication inhibitor TTP-8307” (Antimicrob Agents Chemother, 2009):
pEC50: −log10 of the molar value. Active and inactive are the calls of the source. No cut-off for these calls is given here.

What was measured:
[1] = test system: Vero; experiment: Antiviral activity against Coxsackievirus B3 (strain Nancy) infected in african green monkey Vero cells assessed as inhibition viral replication at 25 uM administered at 1 hr interval starting at 1 hr before viral infection measured within first 3 hrs postinfection; format: functional, cell-based
Method in brief: (§1)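 Confluent Vero cells infected with 10⁴ CCID50 CVB3, 1 h adsorption at 37°C, inoculum replaced with medium. Compound (final 25 µM) added at 1-h intervals, starting 1 h before infection. At 8 h post-infection, supernatant and intracellular RNA collected and viral RNA quantified by one-step TaqMan qRT-PCR against a synthetic transcript standard curve; normalized to 0-h point; two independent experiments.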

[2] = test system: Vero; experiment: Antiviral activity against Coxsackievirus B3 (strain Nancy) infected in african green monkey Vero cells assessed as inhibition viral replication at 25 uM administered at 1 hr interval starting at 3 hrs after viral infection; format: functional, cell-based; method in brief: as §1
[3] = test system: Coxsackievirus B3; experiment: Antiviral activity against Human coxsackievirus B3 harboring nonstructural protein 3A I8T mutant infected in african green monkey Vero cells assessed as inhibition of virus-induced cytopathic effect after 3 days by plaque assay; format: functional, organism-based; details: Enterovirus B, 72 h
[4] = test system: rhinovirus A39; experiment: Antiviral activity against Human rhinovirus 39 infected in african green monkey Vero cells assessed as inhibition of virus-induced cytopathic effect after 3 days by MTS-based CPE reduction assay; format: functional, organism-based; details: Rhinovirus A, 72 h
Method in brief: (§2)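 Confluent cells infected with 100 CCID50 virus; 2 h adsorption at 37°C (35°C for rhinovirus), then inoculum removed and serial compound dilutions added. Incubated 3 days at 37°C until full CPE in virus controls. MTS/PMS added for 2 h, OD498 read; % CPE from cell and virus controls; EC50 as 50% protection, by logarithmic interpolation. Mean of ≥3 independent experiments.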

[5] = test system: rhinovirus B14; experiment: Antiviral activity against Human rhinovirus 14 infected in african green monkey Vero cells assessed as inhibition of virus-induced cytopathic effect after 3 days by MTS-based CPE reduction assay; format: functional, organism-based; details: Rhinovirus B, 72 h; method in brief: as §2
[6] = Antiviral activity against Human coxsackievirus A16 (strain G-10) A16 infected in african green monkey Vero cells assessed as inhibition of virus-induced cytopathic effect after 3 days by MTS-based CPE reduction assay; format: functional, cell-based; details: Enterovirus A, 72 h; method in brief: as §2
[7] = test system: Poliovirus 1; experiment: Antiviral activity against Human poliovirus 1 strain Sabin infected in african green monkey Vero cells assessed as inhibition of virus-induced cytopathic effect after 3 days by MTS-based CPE reduction assay; format: functional, cell-based; details: Enterovirus C, 72 h
Method in brief: (§3)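 Confluent cells infected with 100 CCID50 virus, adsorbed 2 h at 37°C, then virus removed and serial compound dilutions added (DMSO stocks diluted in MEM with 2% FBS). Incubated 3 days at 37°C until full CPE in virus controls. Viability read by MTS/PMS, OD498 after 2 h. EC50 by logarithmic interpolation of % CPE protection. Mean of at least three independent experiments.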

[8] = test system: Poliovirus 3; experiment: Antiviral activity against Human poliovirus 3 strain Sabin infected in african green monkey Vero cells assessed as inhibition of virus-induced cytopathic effect after 3 days by MTS-based CPE reduction assay; format: functional, organism-based; details: Enterovirus C, 72 h; method in brief: as §3
[9] = test system: Coxsackievirus B3; experiment: Inhibition of viral polyprotein synthesis in Coxsackievirus B3 (strain Nancy) infected in buffalo green monkey cells at 25 uM by SDS PAGE assay; format: functional, cell-based
Method in brief: (§4)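 Confluent BGM cells infected with CVB3 at MOI 50. At 5 h, methionine starvation for 30 min, then 30-min [35S]Met pulse with or without 25 µM compound. At 6 h, lysed in Tris-HCl pH 7.4/NaCl/EDTA/NP-40/0.05% SDS buffer; translation products resolved by SDS-PAGE. Three independent experiments.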

[10] = Antiviral activity against Human rhinovirus 42 infected in african green monkey Vero cells assessed as inhibition of virus-induced cytopathic effect after 3 days by MTS-based CPE reduction assay; format: functional, cell-based; details: Rhinovirus B, 72 h; method in brief: as §2
[11] = test system: rhinovirus B72; experiment: Antiviral activity against Human rhinovirus 72 infected in african green monkey Vero cells assessed as inhibition of virus-induced cytopathic effect after 3 days by MTS-based CPE reduction assay; format: functional, organism-based; details: Rhinovirus B, 72 h; method in brief: as §2
[12] = test system: Coxsackievirus B3; experiment: Antiviral activity against Human coxsackievirus B3 harboring nonstructural protein 3A V45A mutant infected in african green monkey Vero cells assessed as inhibition of virus-induced cytopathic effect after 3 days by plaque assay; format: functional, organism-based; details: Enterovirus B, 72 h
[13] = test system: rhinovirus A89; experiment: Antiviral activity against Human rhinovirus 89 infected in african green monkey Vero cells assessed as inhibition of virus-induced cytopathic effect after 3 days by MTS-based CPE reduction assay; format: functional, organism-based; details: Rhinovirus A, 72 h; method in brief: as §2
[14] = test system: Coxsackievirus B3; experiment: Inhibition of viral polyprotein processing in Coxsackievirus B3 (strain Nancy) infected in buffalo green monkey cells at 25 uM by SDS PAGE assay; format: functional, cell-based; method in brief: as §4
[15] = test system: rhinovirus A63; experiment: Antiviral activity against Human rhinovirus 63 infected in african green monkey Vero cells assessed as inhibition of virus-induced cytopathic effect after 3 days by MTS-based CPE reduction assay; format: functional, organism-based; details: Rhinovirus A, 72 h; method in brief: as §2
[16] = test system: rhinovirus A29; experiment: Antiviral activity against Human rhinovirus 29 infected in african green monkey Vero cells assessed as inhibition of virus-induced cytopathic effect after 3 days by MTS-based CPE reduction assay; format: functional, organism-based; details: Rhinovirus A, 72 h; method in brief: as §2
[17] = Antiviral activity against Coxsackievirus B3 (strain Nancy) infected in african green monkey Vero cells assessed as inhibition of virus-induced cytopathic effect after 3 days by MTS-based CPE reduction assay; format: functional, cell-based; details: Enterovirus B, 72 h; method in brief: as §2
[18] = test system: Vero; experiment: Antiviral activity against Coxsackievirus B3 (strain Nancy) infected in african green monkey Vero cells assessed as inhibition of virus-induced cytopathic effect after 3 days by plaque assay; format: functional, cell-based
Method in brief: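 Confluent Vero cells infected with CVB3 for 2 h at 37°C with gentle shaking, washed twice with PBS, then overlaid with 0.4% agar with or without compound. After 3-4 days, fixed with 4% formaldehyde, agar removed, Giemsa-stained and plaques counted. Read at day 3 post-infection; averages ± SD of three independent experiments.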

[19] = test system: Coxsackievirus B3 (strain Nancy); experiment: Antiviral activity against Coxsackievirus B3 (strain Nancy) infected in buffalo green monkey cells assessed as inhibition of viral RNA accumulation at 2 mM by luciferase reporter gene assay; format: functional, cell-based
[20] = test system: rhinovirus A9; experiment: Antiviral activity against Human rhinovirus 9 infected in african green monkey Vero cells assessed as inhibition of virus-induced cytopathic effect after 3 days by MTS-based CPE reduction assay; format: functional, organism-based; details: Rhinovirus A, 72 h; method in brief: as §2
[21] = test system: Coxsackievirus B3; experiment: Antiviral activity against Human coxsackievirus B3 harboring nonstructural protein 3A H57Y mutant infected in african green monkey Vero cells assessed as inhibition of virus-induced cytopathic effect after 3 days by plaque assay; format: functional, organism-based; details: Enterovirus B, 72 h
[22] = test system: Poliovirus 2; experiment: Antiviral activity against Human poliovirus 2 Sabin infected in african green monkey Vero cells assessed as inhibition of virus-induced cytopathic effect after 3 days by MTS-based CPE reduction assay; format: functional, organism-based; details: Enterovirus C, 72 h; method in brief: as §3
[23] = test system: rhinovirus A2; experiment: Antiviral activity against Human rhinovirus 2 infected in african green monkey Vero cells assessed as inhibition of virus-induced cytopathic effect after 3 days by MTS-based CPE reduction assay; format: functional, organism-based; details: Rhinovirus A, 72 h; method in brief: as §2
[24] = test system: Coxsackievirus B3; experiment: Antiviral activity against Human coxsackievirus B3 harboring nonstructural protein 3A I54F mutant infected in african green monkey Vero cells assessed as inhibition of virus-induced cytopathic effect after 3 days by plaque assay; format: functional, organism-based; details: Enterovirus B, 72 h
[25] = test system: rhinovirus B70; experiment: Antiviral activity against Human rhinovirus 70 infected in african green monkey Vero cells assessed as inhibition of virus-induced cytopathic effect after 3 days by MTS-based CPE reduction assay; format: functional, organism-based; details: Rhinovirus B, 72 h; method in brief: as §2
[26] = test system: rhinovirus A15; experiment: Antiviral activity against Human rhinovirus 15 infected in african green monkey Vero cells assessed as inhibition of virus-induced cytopathic effect after 3 days by MTS-based CPE reduction assay; format: functional, organism-based; details: Rhinovirus A, 72 h; method in brief: as §2
[27] = test system: rhinovirus B86; experiment: Antiviral activity against Human rhinovirus 86 infected in african green monkey Vero cells assessed as inhibition of virus-induced cytopathic effect after 3 days by MTS-based CPE reduction assay; format: functional, organism-based; details: Rhinovirus B, 72 h; method in brief: as §2
[28] = test system: rhinovirus A45; experiment: Antiviral activity against Human rhinovirus 45 infected in african green monkey Vero cells assessed as inhibition of virus-induced cytopathic effect after 3 days by MTS-based CPE reduction assay; format: functional, organism-based; details: Rhinovirus A, 72 h; method in brief: as §2
[29] = Antiviral activity against Human enterovirus 71 (strain BRCR) infected in african green monkey Vero cells assessed as inhibition of virus-induced cytopathic effect after 3 days by MTS-based CPE reduction assay; format: functional, cell-based; details: Enterovirus A, 72 h; method in brief: as §2
[30] = test system: Coxsackievirus B3; experiment: Antiviral activity against Human coxsackievirus B3 harboring wild type nonstructural protein 3A infected in african green monkey Vero cells assessed as inhibition of virus-induced cytopathic effect after 3 days by plaque assay; format: functional, organism-based; details: Enterovirus B, 72 h
[31] = test system: rhinovirus A85; experiment: Antiviral activity against Human rhinovirus 85 infected in african green monkey Vero cells assessed as inhibition of virus-induced cytopathic effect after 3 days by MTS-based CPE reduction assay; format: functional, organism-based; details: Rhinovirus A, 72 h; method in brief: as §2
[32] = Antiviral activity against Human coxsackievirus A21 (strain Coe) infected in african green monkey Vero cells assessed as inhibition of virus-induced cytopathic effect after 3 days by MTS-based CPE reduction assay; format: functional, cell-based; details: Enterovirus C, 72 h; method in brief: as §3
[33] = test system: rhinovirus A41; experiment: Antiviral activity against Human rhinovirus 41 infected in african green monkey Vero cells assessed as inhibition of virus-induced cytopathic effect after 3 days by MTS-based CPE reduction assay; format: functional, organism-based; details: Rhinovirus A, 72 h; method in brief: as §2
[34] = test system: Coxsackievirus B3 (strain Nancy); experiment: Antiviral activity against Coxsackievirus B3 (strain Nancy) infected in buffalo green monkey cells assessed as inhibition of viral RNA accumulation at 25 uM by luciferase reporter gene assay; format: functional, cell-based
Method in brief: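 BGM cells transfected with RNA from SalI-linearized CVB3 subgenomic replicon with luciferase replacing P1, with or without 25 µM compound. At set times post-transfection, cells washed with PBS, lysed, and luciferase measured as relative light units. Averages ± SD of three independent experiments.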

[35] = Cytotoxicity against african green monkey Vero cells; format: cell-based; details: chlorocebus sabaeus, read-out: TC50 (the source's name)
Method in brief: (§5)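 Cytotoxicity measured on confluent Vero and HeLa cells, given as 50% cytotoxic concentration; solubility limit in assay medium 100 µM.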

[36] = Cytotoxicity against human HeLa cells; format: cell-based; details: read-out: TC50 (the source's name); method in brief: as §5

Structure (SMILES) | pEC50 [3] | pEC50 [4] | pEC50 [5] | pEC50 [6] | pEC50 [7] | pEC50 [8] | pEC50 [10] | pEC50 [11] | pEC50 [12] | pEC50 [13] | pEC50 [15] | pEC50 [16] | pEC50 [17] | pEC50 [20] | pEC50 [21] | pEC50 [22] | pEC50 [23] | pEC50 [24] | pEC50 [25] | pEC50 [30] | other results
C[C@@H](NC(=O)c1cccc(-c2cnc(-c3cc4ccccc4cn3)[nH]2)c1)c1ccc(F)cc1 | 5.22 | 6.19 | < 4.30 | 6.07 | 6.29 | 6.57 | < 4.30 | < 4.30 | 4.75 | < 4.30 | 7.04 | 6.11 | 5.92 | < 4.30 | 4.82 | 6.24 | 6.10 | 4.70 | < 4.30 | 5.72 | inhibition [1]: Active; inhibition [2]: inactive; inhibition [9]: inactive; inhibition [14]: inactive; inhibition [18]: Dose-dependent effect; inhibition [19]: Active; pEC50 [26]: < 4.30; pEC50 [27]: < 4.30; pEC50 [28]: 6.00; pEC50 [29]: < 4.22; pEC50 [31]: 5.91; pEC50 [32]: 5.27; pEC50 [33]: < 4.30; inhibition [34]: Active
C[C@@H](NC(=O)c1cccc(-c2c[nH]c(-c3cc4ccccc4cn3)n2)c1)c1ccc(F)cc1 | – | – | – | – | – | – | – | – | – | – | – | – | – | – | – | – | – | – | – | – | CC50 [35]: > 100000 nM; CC50 [36]: > 100000 nM
Fc1cccc(F)c1C1SCc2nc3cc(C(F)(F)F)ccc3n21 (stereo not drawn) | 5.54 | – | – | – | – | – | – | – | 5.44 | – | – | – | – | – | 5.47 | – | – | 5.43 | – | 5.54 | –
CC(C)S(=O)(=O)n1c(N)nc2ccc(/C(=N/O)c3ccccc3)cc21 [ENVIROXIME] | 6.15 | 7.55 | 6.96 | 6.92 | 6.72 | 7.40 | 6.96 | 6.14 | 5.82 | 7.00 | 7.57 | 7.54 | 5.72 | 7.42 | 5.77 | 7.22 | 7.59 | 5.74 | 6.96 | 6.30 | pEC50 [26]: 7.38; pEC50 [27]: 6.85; pEC50 [28]: 6.60; pEC50 [29]: 6.82; pEC50 [31]: 7.48; pEC50 [32]: 6.32; pEC50 [33]: 7.57
